XBP1 UPR activ – activators of adaptive XBP1 UPR arm, primary screen, cell-based, CHO-XBP1 luciferase reporter, luminescence, uHTS | IRE1-XBP1 UPR activation; percent of tunicamycin response, DMSO as zero | activation, % at 20 µM | actives 0.33% (n = 330,000) | AID 463104, 2010;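 active means versus positive control, 20 µM dose yields 30% or more activation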;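 further: 100% = tunicamycin at 10 µg/mL and 0% = DMSO only wells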
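Material: CHO cell line with stable XBP1 luciferase reporter; buffer or medium: F12 medium containing 10% fetal bovine serum; compound: single point, 20 µM final compound, 1% DMSO; incubation: 6 h treatment, 37 °C; measured by: glow luminescence from Steady-Glo reagent; evaluation: activation, % of tunicamycin; control set: tunicamycin high, DMSO low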
Beta2AR agonist – beta2AR agonists driving receptor internalization, primary screen, cell-based, FAP fluorogen, flow cytometry. Beta-2 adrenergic receptor (Homo sapiens), P07550. AID 504454, 2011. response, % (no concentration beside the values). Am2.2-beta2AR cells. actives 0.43% (n = 340,000);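 active means response above a set limit, near 3 SD of response in nonfluorescent compounds, cut at about 42% in these data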
CHOP inh – inhibitors of CHOP promoter induction, primary screen, cell-based, unfolded protein response, luciferase reporter; inhibition, % at 10 µM; CHO-K1 CHOP-promoter luciferase, tunicamycin-induced, 15-18 h; actives 3.8% (n = 220,000);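 active means compounds that reduced the stress-induced luciferase reporter signal by more than about 70% of percent inhibition, limit read from the data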;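 further: 0% = tunicamycin plus vehicle and 100% = wells without tunicamycin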
UPR CHOP act – activators of apoptotic CHOP UPR arm, primary screen, cell-based, CHO-CHOP luciferase reporter, luminescence, uHTS; actives 0.34% (n = 330,000); UPR activation; percent of tunicamycin response over DMSO baseline; activation, % at 10 µM; AID 449763, 2010;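 active means at 10 µM dose, activation of 40% or more, normalized to positive control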;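 further: 100% = tunicamycin at 10 µg/mL and 0% = DMSO alone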
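measured by = luciferase luminescence | assay system = CHO-CHOP cells, stable luciferase reporter of PERK-eIF2a-CHOP signalling | amount = 500 reporter cells seeded per well | timing = 6 h compound exposure at 37 °C after overnight seeding | controls = positive tunicamycin 10 µg/mL, negative DMSO alone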
VLA-4 inh – inhibition in human VLA-4 binding assay, primary screen, VLA-4 allosteric modulator project, MLPCN library, flow cytometry, VLA-4 expressing cells. Integrin alpha-4 (Homo sapiens), P13612. ligand binding flow cytometry. inhibition, % (about 7 µM as worked out from the volumes in the protocol). actives 0.2% (n = 330,000); in the data active means inhibition above about 50%
Target sequence (P13612 whole entry, looked up): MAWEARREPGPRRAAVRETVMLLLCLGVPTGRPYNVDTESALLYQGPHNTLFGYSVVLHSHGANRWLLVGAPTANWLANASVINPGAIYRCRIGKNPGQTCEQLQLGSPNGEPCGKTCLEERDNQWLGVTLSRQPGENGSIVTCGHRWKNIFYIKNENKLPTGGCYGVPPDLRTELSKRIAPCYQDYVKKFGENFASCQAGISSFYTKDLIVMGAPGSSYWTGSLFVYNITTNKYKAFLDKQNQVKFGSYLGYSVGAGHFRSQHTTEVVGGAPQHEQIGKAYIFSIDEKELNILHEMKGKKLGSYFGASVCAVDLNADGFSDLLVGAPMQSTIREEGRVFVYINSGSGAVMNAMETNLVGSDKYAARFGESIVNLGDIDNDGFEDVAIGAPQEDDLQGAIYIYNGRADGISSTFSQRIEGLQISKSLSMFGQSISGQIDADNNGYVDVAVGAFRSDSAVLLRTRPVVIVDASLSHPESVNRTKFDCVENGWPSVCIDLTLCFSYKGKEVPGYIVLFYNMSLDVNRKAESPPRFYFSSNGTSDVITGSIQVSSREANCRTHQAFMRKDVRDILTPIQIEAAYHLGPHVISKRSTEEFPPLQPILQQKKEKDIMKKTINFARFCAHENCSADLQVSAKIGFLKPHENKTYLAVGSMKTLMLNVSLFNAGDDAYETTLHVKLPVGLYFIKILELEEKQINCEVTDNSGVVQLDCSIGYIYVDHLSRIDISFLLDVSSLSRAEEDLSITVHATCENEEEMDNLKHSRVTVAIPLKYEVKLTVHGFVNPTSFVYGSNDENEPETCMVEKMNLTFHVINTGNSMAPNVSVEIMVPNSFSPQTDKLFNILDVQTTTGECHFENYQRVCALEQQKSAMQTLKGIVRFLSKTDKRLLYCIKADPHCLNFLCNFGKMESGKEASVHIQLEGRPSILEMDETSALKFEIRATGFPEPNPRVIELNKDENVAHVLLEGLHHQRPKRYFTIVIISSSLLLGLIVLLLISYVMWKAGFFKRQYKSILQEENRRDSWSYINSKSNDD
UPR XBP1 confirm – IRE1-XBP1 UPR arm activators, confirmation, cell-based, CHO-XBP1 luciferase reporter, luminescence, single concentration; shares compounds with XBP1 UPR activ; activation, % at 20 µM; actives 63% (n = 1,000);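 active means reporter signal at least 30% of the positive control's activation in two or more of four replicate wells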;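 further: plate controls were DMSO negative control for no effect and tunicamycin 10 µg/mL positive control for full effect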
B2AR ag CP1 – beta2AR agonists via receptor internalization, confirmation, cell-based, FAP fluorogen, flow cytometry, single point, cherry pick 1; AID 540358, 2011; actives 25% (n = 1,100); percent response (surface receptor), % at 10 µM; Am2.2-beta2AR cells, FAP surface receptor; stronger effect = lower value; shares compounds with Beta2AR agonist;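 active means surface receptor percent response at or below 58%, roughly 3 SD from nonfluorescent compounds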
FAP fluor counter – counter-screen for beta-2AR agonists: fluorescence in Am2.2 cells; FAP fluorogen flow cytometry, fluorescence counterscreen; stronger effect = lower value; calls only at 10 µM; 1,100 tested, under 10 active; AID 588765; shares compounds with Beta2AR agonist;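 active means percent response below a set limit in fluorescence channel 1 and below 50% in channel 8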
Starred values were filed as active, the others as inactive; i = inactive; · = not tested or not shown. The entries come from a sample that favours hits as a whole.

SMILES	XBP1 UPR activ	Beta2AR agonist	CHOP inh	UPR CHOP act	VLA-4 inh	UPR XBP1 confirm	others
CCCCC(=O)Nc1ccc2c(c1)nc(CCN1CCN(C)CC1)n2C	-2	-11	1	1	3	·
CCOc1ccccc1CNC(=O)C1CCN(c2nnc(C)c3c(C)n(-c4ccc(C)cc4)nc23)CC1	64*	53*	·	35	-7	85*	B2AR ag CP1=24*;FAP fluor counter=i
CCOc1ccc(N2C(=O)C(=O)/C(=C(/O)c3ccccc3)C2c2ccccc2[N+](=O)[O-])cc1 (stereo not drawn)	34*	5	-15	0	7	0
O=C(COc1ccccc1)N/N=C/c1ccc([N+](=O)[O-])o1	8	3	-85	10	0	·
CCCCCCCCCCOC(=O)Cn1c(COc2ccccc2C)[n+](C)c2ccccc21	60*	68*	·	20	14	72*	B2AR ag CP1=105;FAP fluor counter=i
COC(=O)CCCC1=CC2=CC(=O)C(C)(OC(=O)c3cccs3)C(=O)C2=CN1CCCCO (stereo not drawn)	2	-5	-2	0	28	·
Cc1ccccc1OCc1nc(-c2ccc(NC(=O)c3ccc4c(c3)OCO4)cc2)no1	69*	-5	74*	35	13	44*	B2AR ag CP1=106;FAP fluor counter=i
CN(C(=O)Cn1cnc2ccccc2c1=O)C1CCS(=O)(=O)C1 (stereo not drawn)	-1	1	·	-2	-1	·
COC(=O)C[C@H]1c2cc(C(F)(F)F)ccc2S(=O)(=O)N1Cc1ccccc1	-1	-1	·	-1	-8	·
CCOc1cccc2sc(N(CCCN(C)C)C(=O)c3ccc(S(=O)(=O)N4CCc5ccccc5C4)cc3)nc12	35*	15	·	27	16	14
Cc1noc(C)c1NC(=O)Nc1ccc2c(c1)C(=O)N([C@H](C)CO)C[C@H](C)[C@@H](CN(C)C(=O)Nc1c(C)noc1C)O2	-3	-1	·	-1	-12	·
Cc1nc(NC(=O)CSc2ccc(-c3nc4ccccc4[nH]3)cn2)sc1C	54*	-10	42	11	-10	85*
COc1ccccc1/C=N\NC(=O)c1ccc(COc2ccc(C)c(C)c2)o1	41*	-3	·	2	9	0
CCN1C(=O)C(=O)N(Cc2ccc(OC)c(F)c2)C1=O	2	0	·	0	4	·
COc1ccc(NC(=O)CSc2nc3ccc(Nc4nc(N5CCOCC5)nc(N5CCOCC5)n4)cc3s2)cc1	58*	21	·	10	9	31*
CCn1ncc(Br)c1C(=O)Nc1ccc(OC(F)(F)F)cc1	-1	-7	·	0	14	·
CCC1CCc2c(sc3nc(SCC(=O)NCc4ccco4)n(-c4ccccc4)c(=O)c23)C1 (stereo not drawn)	43*	1	29	3	7	70*
O=c1[nH]c(=S)[nH]cc1Oc1ccc(Br)cc1Br	·	9	·	·	·	·
CCCCCCCCCCOC(=O)Cn1c(COc2cccc(C)c2)[n+](C)c2ccccc21	34*	0	·	5	2	17	B2AR ag CP1=124;FAP fluor counter=i
Cc1cccc(Nc2nc(-c3ccc(F)c(C)c3)cs2)n1	4	12	·	7	-4	·
COCCCNC(=O)c1cc(-c2cccnc2)nc2ccc(S(=O)(=O)N3CCCCCC3)cc12	-3	17	·	1	0	·	B2AR ag CP1=94;FAP fluor counter=i
Cc1ccc(N2C(=O)c3cccc4c(Oc5ccccc5[N+](=O)[O-])ccc(c34)C2=O)c(C)c1	-4	3	42	0	7	·
CCCCCCCCCCOC(=O)Cn1c(COc2ccc(OC)cc2)[n+](C)c2ccccc21	66*	24	·	12	-8	44*	B2AR ag CP1=110;FAP fluor counter=i
O=C(N/N=C/C(Br)=C\c1ccccc1)c1n[nH]c2c1CCC2	35*	36	·	5	0	36*
CCOC(=O)/C(C#N)=C\c1ccc(OCC(=O)Nc2ccc(C)cc2C)c(OC)c1	37*	10	53	11	-6	2
SMILES	XBP1 UPR activ	Beta2AR agonist	CHOP inh	UPR CHOP act	VLA-4 inh	UPR XBP1 confirm	others
C/C(=N\NC(N)=S)C1=CCC2C3CC[C@H]4CC(O)CC[C@]4(C)C3CC[C@]12C (stereo partly drawn)	41*	15	·	21	-15	10
COc1ccc(-c2cc(-c3ccccc3)nc(SCC(=O)Nc3ncc(C)s3)c2C#N)cc1	0	-6	36	-1	-17	·
O=C(NNC(=O)c1ccccn1)c1ccc(OC(F)F)cc1	-1	-4	·	3	5	·
CC(=O)Nc1ccccc1P(=O)(c1ccccc1)c1ccccc1OC(C)=O (stereo not drawn)	-2	-3	9	3	3	·
Cc1cc(Nc2ccccc2)nn1C(=O)c1ccc([N+](=O)[O-])cc1	1	8	5	1	-8	·
CCC[C@H](CN[C@@H](CNC)[C@H](C)CC)NCCc1cc(C(F)(F)F)cc(C(F)(F)F)c1	52*	28	·	36	-2	22
O=[N+]([O-])c1cccc(/C=C/c2ccc3cccc(O)c3n2)c1	98*	-6	·	32	6	158*
Cc1ccccc1OCC(=O)NCC(=O)N/N=C/c1cccc([N+](=O)[O-])c1	-1	·	-8	-1	-4	·
COc1ccccc1OC(C)C(=O)Nc1ccccc1C(=O)NCC1CCCO1 (stereo not drawn)	-5	13	·	1	3	·
Cc1cccc(C(=O)NCC(=O)OCc2nc(N)nc(Nc3ccccc3C)n2)c1	3	-6	·	0	-2	·
CN(C)CCCn1cnc2c(c1=N)C(c1ccccc1)c1ccc3ccccc3c1O2 (stereo not drawn)	32*	44*	·	19	31	127*	B2AR ag CP1=94;FAP fluor counter=i
N#Cc1c(NC(=O)CSc2nnc(-c3ccccc3)o2)sc2c1CCCC2	13	7	39	1	1	·
Cc1[nH]c2ccccc2c1/C=C/c1nc2ccccc2c(=O)n1-c1ccc([N+](=O)[O-])cc1	47*	21	-4	9	-28	36*
